Bioassay records: PubChem, The Scripps Research Institute Molecular Screening Center
Hits are enriched below; roughly 1.8% of the tested compounds scored in any of these assays.
CHRM4 PAM – human M4 muscarinic receptor positive allosteric modulators, primary screen, CHO-K1 cells, Fluo-8 calcium fluorescence | Muscarinic acetylcholine receptor M4 (Homo sapiens), P08173 | CHO-K1 hM4/Gqi5, ACh EC20; 0% = ACh EC20, 100% = maximal ACh | activation, % at 3 µM | 360,000 tested, 0.4% active | AID 624126, 2012;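 active means activation above its plate's cutoff, the mean activation of sample wells plus 3 SD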
Target sequence (P08173 whole entry, looked up): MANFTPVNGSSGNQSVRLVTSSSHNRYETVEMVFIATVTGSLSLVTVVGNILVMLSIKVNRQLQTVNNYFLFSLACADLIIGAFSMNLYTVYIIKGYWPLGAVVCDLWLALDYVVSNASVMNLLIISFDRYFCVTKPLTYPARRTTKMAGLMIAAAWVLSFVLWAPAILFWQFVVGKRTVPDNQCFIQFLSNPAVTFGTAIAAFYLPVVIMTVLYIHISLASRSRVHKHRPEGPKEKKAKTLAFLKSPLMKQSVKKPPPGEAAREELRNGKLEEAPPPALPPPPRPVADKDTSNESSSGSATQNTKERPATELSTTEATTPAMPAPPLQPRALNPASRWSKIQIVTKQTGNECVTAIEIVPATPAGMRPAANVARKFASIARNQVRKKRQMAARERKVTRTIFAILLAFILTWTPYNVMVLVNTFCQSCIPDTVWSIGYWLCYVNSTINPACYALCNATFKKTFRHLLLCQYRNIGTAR
M5 antag – human M5 muscarinic receptor antagonists, primary screen, CHO cells, Fluo-8 calcium fluorescence; Muscarinic acetylcholine receptor M5 (Homo sapiens), P08912; CHO-hM5 cells, ACh EC80; inhibition, % at 3 µM; 360,000 tested, 0.59% active;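 active means inhibition above a per-plate cutoff, the mean of that plate's test compounds plus 3 SD, cut at about 27% in these data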;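 further: 0% = acetylcholine EC80 with DMSO and 100% = DMSO without agonist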
CHRM5 agonist – human M5 muscarinic receptor agonists, primary screen, CHO-K1 cells, Fluo-8 calcium fluorescence. Muscarinic acetylcholine receptor M5 (Homo sapiens), P08912. CHO-K1 hM5 cells; 0% DMSO wells, 100% maximal acetylcholine response. activation, % at 3 µM. 360,000 tested, 0.19% active. AID 624037, 2012;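 active means activation above the run's mean over test compounds plus 3 SD, cut at about 23% in these data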;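 further: signal is peak over basal fluorescence ratio across the kinetic read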
CHRM4 agonist – human M4 muscarinic receptor agonists, primary screen, CHO-K1 cells, Fluo-8 calcium fluorescence | Muscarinic acetylcholine receptor M4 (Homo sapiens), P08173 | CHO-K1 hM4/Gqi5; vehicle 0%, full acetylcholine response 100% | activation, % at 3 µM | 360,000 tested, 0.14% active;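 active means activation above the run mean over all test wells plus 3 SD, cut at about 32% in these data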;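 further: peak over basal fluorescence ratio per well then scaled between controls; 0% = DMSO wells and 100% = acetylcholine at EC100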
CHRM4 antagonist – human M4 muscarinic receptor antagonists, primary screen, CHO cells, Fluo-8 calcium fluorescence. CHO-hM4 cells, ACh EC80. AID 624125, 2012. inhibition, % at 3 µM. 360,000 tested, 0.73% active;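 active means inhibition above its plate's cutoff, the mean inhibition of sample wells plus 3 SD, cut at about 27% in these data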;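 further: 0% = acetylcholine EC80 with DMSO and 100% = DMSO without agonist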
CHRM5 PAM – human M5 muscarinic receptor positive allosteric modulators, primary screen, CHO-K1 cells, Fluo-8 calcium fluorescence; AID 624038, 2012; CHO-K1 hM5, ACh EC20 PAM; 0% = ACh EC20, 100% = ACh EC100; Muscarinic acetylcholine receptor M5 (Homo sapiens), P08912; 360,000 tested, 0.3% active; activation, % at 3 µM;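 active means activation above the run cutoff, the mean activation of all test compounds plus 3 SD, cut at about 18% in these data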
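Assay system – human M5 receptor in CHO-K1 cells · Read-out – % activation, ACh-normalized · Technique – Fluo-8 calcium fluorescence · Dosing – single-point, 3 µM nominal · Incubation – Fluo-8 loading 80 min at 37 °C plus 30 min room temperature · Repeats – singlicate, one well per test compound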
* hit, by the source's call.

Screening CCc1c(-c2cccc(OC)c2)ncn1Cc1cccc(-c2ccccc2)c1 returned CHRM4 PAM -13.9, M5 antag 15.4, CHRM5 agonist -2.1, CHRM4 agonist 12.9, CHRM4 antagonist 33.5* and CHRM5 PAM -14.6.
Screening C1=C(CCNc2ncnc3c2[nH]c2ccccc23)CCCC1 returned CHRM4 PAM -13.2, M5 antag 31.9*, CHRM5 agonist 8.2, CHRM4 agonist 14.2, CHRM4 antagonist 31.8* and CHRM5 PAM -14.5.
`C=CCCO[C@@H]1O[C@@H](C)[C@H](O)C[C@H]1O` gave CHRM4 PAM 8.0, M5 antag -1.0, CHRM5 agonist 2.2, CHRM4 agonist 2.1, CHRM4 antagonist 0.4 and CHRM5 PAM 10.4.
Screening OCC1(Cc2ccccc2)CCCN(Cc2cn[nH]c2-c2ccccc2)C1 (stereo not given) returned CHRM4 PAM -10.9, M5 antag 31.6*, CHRM5 agonist -2.4, CHRM4 agonist 15.2, CHRM4 antagonist 2.8 and CHRM5 PAM -16.6.
`CCCn1c(C(=O)OC)cc2c1ccn2-c1ccc(F)cc1` gave CHRM4 PAM 6.6, M5 antag -11.3, CHRM5 agonist 10.5, CHRM4 agonist -0.8, CHRM4 antagonist -18.5 and CHRM5 PAM 18.8*.
Cn1c(SCC(=O)Nc2ccc3c(c2)CCC3)nnc1C1CC1 was read as CHRM4 PAM 3.1, M5 antag -1.6, CHRM5 agonist -3.2, CHRM4 agonist 2.6, CHRM4 antagonist -19.8 and CHRM5 PAM -6.1.
CCc1c(-c2ccc(Br)cc2)ncn1Cc1cccc(-c2ccccc2)c1 was read as CHRM4 PAM -17.2, M5 antag 72.2*, CHRM5 agonist -5.9, CHRM4 agonist 2.8, CHRM4 antagonist 50.1* and CHRM5 PAM -19.9.
`COc1ccc(C2c3[nH]c4ccccc4c3C[C@H]3C(=O)N(C4CCN(Cc5ccccc5)CC4)CC(=O)N23)c(OC)c1` (stereo not given in full) gave CHRM4 PAM -14.6, M5 antag 6.4, CHRM5 agonist -4.1, CHRM4 agonist 4.7, CHRM4 antagonist 27.3* and CHRM5 PAM -4.3.
Cc1cccn2c(=O)c(/C=C(\C#N)C(N)=O)c(N3CCN(Cc4ccc5c(c4)OCO5)CC3)nc12 was read as CHRM4 PAM -19.9, M5 antag -13.4, CHRM5 agonist -6.8, CHRM4 agonist 6.5, CHRM4 antagonist 39.8* and CHRM5 PAM 1.9.
Screening CC(OC(=O)/C(C#N)=C/c1ccc(N(C)C)cc1)C(=O)N(C)Cc1ccccc1 (stereo not given) returned CHRM4 PAM -13.0, M5 antag 11.5, CHRM5 agonist 32.2*, CHRM4 agonist 19.2, CHRM4 antagonist 6.4 and CHRM5 PAM -10.6.
Screening CC1CCN(CCCCOc2ccc(Cl)cc2)CC1 returned CHRM4 PAM -16.3, M5 antag 7.6, CHRM5 agonist -5.7, CHRM4 agonist 2.4, CHRM4 antagonist 23.9 and CHRM5 PAM -8.8.
O=C1CN(c2ccccc2Cl)C(=O)CN1c1ccccc1Cl was read as CHRM4 PAM -3.7, M5 antag 6.0, CHRM5 agonist -2.7, CHRM4 agonist -0.1, CHRM4 antagonist 10.4 and CHRM5 PAM -1.6.
For O=C(NCc1cccnc1)c1cc(C2CCCCN2C(=O)c2cccs2)on1 (stereo not given) the results were CHRM4 PAM -1.9, M5 antag 7.8, CHRM5 agonist -0.9, CHRM4 agonist 1.4, CHRM4 antagonist -4.9 and CHRM5 PAM -0.8.
Screening CCCN1C(=O)c2cccc3c(N4CCCCC4)ccc(c23)C1=O returned CHRM4 PAM -2.8, M5 antag 6.5, CHRM5 agonist 4.2, CHRM4 agonist 1.8, CHRM4 antagonist 2.4 and CHRM5 PAM -3.2.
Screening COCCCNc1nc(N)c([N+](=O)[O-])c(Nc2cc(OC)ccc2OC)n1 returned CHRM4 PAM 2.1, M5 antag 5.2, CHRM5 agonist 36.2*, CHRM4 agonist 11.2, CHRM4 antagonist -16.9 and CHRM5 PAM 8.3.
For CCOC(=O)c1cnc2c(C(=O)OC)cccc2c1NCCN1CCOCC1 the results were CHRM4 PAM 10.2, M5 antag -4.4, CHRM5 agonist -0.3, CHRM4 agonist 0.4, CHRM4 antagonist -1.4 and CHRM5 PAM 7.0.
Screening CCCc1nc2sc3c(c2c(=O)[nH]1)CCCC3 returned CHRM4 PAM 5.4, M5 antag -3.4, CHRM5 agonist -2.0, CHRM4 agonist -0.2, CHRM4 antagonist -8.0 and CHRM5 PAM 18.1*.
For Cc1cccc(C(=O)NNS(=O)(=O)c2ccccc2[N+](=O)[O-])c1 the results were CHRM4 PAM 27.6*, M5 antag -6.8, CHRM5 agonist 0.4, CHRM4 agonist 1.0, CHRM4 antagonist -1.9 and CHRM5 PAM -1.8.
For CC(=O)c1cc(C(=O)Nc2ccccc2C(=O)O)oc1C the results were CHRM4 PAM 31.6*, M5 antag -19.5, CHRM5 agonist -2.9, CHRM4 agonist 0.3, CHRM4 antagonist -2.3 and CHRM5 PAM 0.4.
Screening COc1ccc(C(C)(O)c2nc(-c3cccc(C(C)C)c3)cs2)cc1 (stereo not given) returned CHRM4 PAM -6.3, M5 antag -8.8, CHRM5 agonist -1.2, CHRM4 agonist 0.3, CHRM4 antagonist 16.2 and CHRM5 PAM 6.9.
For CCCCS(=O)(=O)/C=C\C=C/S(=O)(=O)CCCC the results were CHRM4 PAM 3.7, M5 antag 14.1, CHRM5 agonist 8.1, CHRM4 agonist 3.6, CHRM4 antagonist 37.2* and CHRM5 PAM 10.2.
For O=S(=O)(Nc1ccc(F)cc1)c1ccc(S(=O)(=O)N2CCOCC2)cc1 the results were CHRM4 PAM -2.7, M5 antag 0.3, CHRM5 agonist 27.0*, CHRM4 agonist 17.7, CHRM4 antagonist 2.6 and CHRM5 PAM -4.8.
For C/C(=N/OC(=O)c1c(-c2c(Cl)cccc2Cl)noc1C)c1cnccn1 the results were CHRM4 PAM -25.4, M5 antag 16.7, CHRM5 agonist -16.8, CHRM4 agonist 1.5, CHRM4 antagonist 24.4 and CHRM5 PAM -33.2.
